Assay results from ChEMBL document CHEMBL4400518, “Synthesis, antimicrobial and cytotoxic activities, and molecular docking studies of N-arylsulfonylindoles containing an aminoguanidine, a semicarbazide, and a thiosemicarbazide moiety” (Eur J Med Chem, 2019).
≈ marks a conversion by molar mass, not a printed value.

Key:
Assay type in all cases: functional
Escherichia coli [1] = assay: Antibacterial activity against Escherichia coli CMCC 44568 measured after 24 hrs by ELISA; settings: CMCC 44568, 24 h
Summary of the method: (§1)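 Broth microdilution MIC. Mid-log bacteria in MHB or TSB diluted 1000-fold, inoculated at 10^5 CFU/mL. Compounds added from DMSO stocks; final DMSO at most 0.05%. Incubation 24 h at 37 °C. Growth read as absorbance at 630 nm. MIC taken as the lowest concentration giving complete growth inhibition. Three independent experiments.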

Enterococcus faecalis = assay: Antibacterial activity against Enterococcus faecalis CMCC 29212 measured after 24 hrs by ELISA; settings: CMCC 29212, 24 h; summary of the method: as §1
Bacillus subtilis = assay: Antibacterial activity against Bacillus subtilis CMCC 63501 measured after 24 hrs by ELISA; settings: CMCC 63501, 24 h; summary of the method: as §1
Pseudomonas aeruginosa [2] = assay: Antibacterial activity against Pseudomonas aeruginosa CMCC 10104 measured after 24 hrs by ELISA; settings: CMCC 10104, 24 h; summary of the method: as §1
Pseudomonas aeruginosa [3] = assay: Antibacterial activity against Pseudomonas aeruginosa CMCC 27853 measured after 24 hrs by ELISA; settings: CMCC 27853, 24 h; summary of the method: as §1
Staphylococcus aureus [4] = assay: Antibacterial activity against Staphylococcus aureus CMCC 25923 measured after 24 hrs by ELISA; settings: CMCC 25923, 24 h; summary of the method: as §1
Streptococcus pneumoniae = assay: Antibacterial activity against Streptococcus pneumoniae CMCC 31968 measured after 24 hrs by ELISA; settings: CMCC 31968, 24 h
Staphylococcus aureus [5] = assay: Antibacterial activity against Staphylococcus aureus CMCC(B) 26003 measured after 24 hrs by ELISA; settings: CMCC(B) 26003, 24 h; summary of the method: as §1
Streptococcus pyogenes = assay: Antibacterial activity against Streptococcus pyogenes CMCC 32067 measured after 24 hrs by ELISA; settings: CMCC 32067, 24 h; summary of the method: as §1
Escherichia coli [6] = assay: Antibacterial activity against Escherichia coli CMCC 25922 measured after 24 hrs by ELISA; settings: CMCC 25922, 24 h; summary of the method: as §1

| Structure (SMILES) | MIC (Escherichia coli [1]) [µM] | MIC (Enterococcus faecalis) [µM] | MIC (Bacillus subtilis) [µM] | MIC (Pseudomonas aeruginosa [2]) [µM] | MIC (Pseudomonas aeruginosa [3]) [µM] | MIC (Staphylococcus aureus [4]) [µM] | MIC (Streptococcus pneumoniae) [µM] | MIC (Staphylococcus aureus [5]) [µM] | MIC (Streptococcus pyogenes) [µM] | MIC (Escherichia coli [6]) [µM] |
| --- | --- | --- | --- | --- | --- | --- | --- | --- | --- | --- |
| Cc1ccc(S(=O)(=O)n2cc(/C=N\NC(N)=S)c3cc(Br)ccc32)cc1 | > 284 | > 284 | > 284 | > 284 | > 284 | > 284 | > 284 | 284 (≈ 128 µg/mL) | > 284 | > 284 |
| NC(=O)N/N=C\c1cn(S(=O)(=O)c2ccccc2)c2ccccc12 | > 374 | > 374 | 93.6 (≈ 32 µg/mL) | > 374 | > 374 | 93.6 (≈ 32 µg/mL) | > 374 | 93.6 (≈ 32 µg/mL) | > 374 | > 374 |
| NC(=S)N/N=C\c1cn(S(=O)(=O)c2ccccc2)c2ccc(Br)cc12 | > 294 | > 294 | > 294 | > 294 | > 294 | > 294 | > 294 | 294 (≈ 128 µg/mL) | > 294 | > 294 |
| Cc1ccc(S(=O)(=O)n2cc(/C=N\NC(N)=O)c3cc(Br)ccc32)cc1 | > 295 | > 295 | 9.22 (≈ 4.01 µg/mL) | > 295 | > 295 | > 295 | > 295 | 295 (≈ 128 µg/mL) | > 295 | > 295 |
| CC/C(=N/NC(=N)N)c1cn(S(=O)(=O)c2ccccc2)c2ccccc12 | 43.4 (≈ 16 µg/mL) | 43.4 (≈ 16 µg/mL) | > 347 | 43.4 (≈ 16 µg/mL) | 173 (≈ 64.1 µg/mL) | 21.7 (≈ 8.01 µg/mL) | 10.8 (≈ 4 µg/mL) | 21.7 (≈ 8.01 µg/mL) | 10.8 (≈ 4 µg/mL) | 43.4 (≈ 16 µg/mL) |
| CC/C(=N/NC(N)=O)c1cn(S(=O)(=O)c2ccc(C)cc2)c2ccc(Br)cc12 | > 277 | > 277 | > 277 | > 277 | > 277 | > 277 | > 277 | > 277 | > 277 | > 277 |
| C/C(=N/NC(=N)N)c1cn(S(=O)(=O)c2ccccc2)c2ccc(Br)cc12 | 9.24 (≈ 4.01 µg/mL) | 9.24 (≈ 4.01 µg/mL) | 9.24 (≈ 4.01 µg/mL) | > 296 | > 296 | 4.62 (≈ 2.01 µg/mL) | 4.62 (≈ 2.01 µg/mL) | 4.62 (≈ 2.01 µg/mL) | 296 (≈ 128 µg/mL) | 18.5 (≈ 8.03 µg/mL) |
| NC(=S)N/N=C\c1cn(S(=O)(=O)c2ccccc2)c2ccccc12 | > 358 | > 358 | > 358 | > 358 | 358 (≈ 128 µg/mL) | > 358 | > 358 | 179 (≈ 64.1 µg/mL) | > 358 | > 358 |
| CC/C(=N/NC(N)=S)c1cn(S(=O)(=O)c2ccccc2)c2ccccc12 | 332 (≈ 128 µg/mL) | 166 (≈ 64.1 µg/mL) | 82.9 (≈ 32 µg/mL) | > 332 | 332 (≈ 128 µg/mL) | 332 (≈ 128 µg/mL) | > 332 | 64 (≈ 24.7 µg/mL) | > 332 | 332 (≈ 128 µg/mL) |
| CC/C(=N/NC(N)=O)c1cn(S(=O)(=O)c2ccccc2)c2ccccc12 | > 346 | > 346 | > 346 | > 346 | > 346 | 346 (≈ 128 µg/mL) | > 346 | > 346 | > 346 | > 346 |
| C/C(=N/NC(N)=O)c1cn(S(=O)(=O)c2ccccc2)c2ccccc12 | > 360 | > 360 | 89.9 (≈ 32 µg/mL) | > 360 | > 360 | > 360 | > 360 | 360 (≈ 128 µg/mL) | > 360 | > 360 |
| N=C(N)N/N=C\c1cn(S(=O)(=O)c2ccccc2)c2ccccc12 | 23.5 (≈ 8.01 µg/mL) | 46.9 (≈ 16 µg/mL) | 11.7 (≈ 4 µg/mL) | 23.5 (≈ 8.01 µg/mL) | 46.9 (≈ 16 µg/mL) | 11.7 (≈ 4 µg/mL) | 46.9 (≈ 16 µg/mL) | 5.87 (≈ 2 µg/mL) | > 375 | > 375 |
| NC(=O)N/N=C\c1cn(S(=O)(=O)c2ccccc2)c2ccc(Br)cc12 | > 305 | > 305 | 19.1 (≈ 8.03 µg/mL) | > 305 | > 305 | 305 (≈ 128 µg/mL) | > 305 | 38.1 (≈ 16.1 µg/mL) | > 305 | > 305 |
| C/C(=N/NC(N)=O)c1cn(S(=O)(=O)c2ccccc2)c2ccc(Br)cc12 | > 295 | 36.9 (≈ 16 µg/mL) | 295 (≈ 128 µg/mL) | > 295 | > 295 | 295 (≈ 128 µg/mL) | > 295 | 295 (≈ 128 µg/mL) | > 295 | > 295 |
| CC/C(=N/NC(=N)N)c1cn(S(=O)(=O)c2ccccc2)c2ccc(Br)cc12 | 4.47 (≈ 2 µg/mL) | 8.95 (≈ 4.01 µg/mL) | 4.47 (≈ 2 µg/mL) | > 286 | > 286 | 4.47 (≈ 2 µg/mL) | 1.12 (≈ 0.502 µg/mL) | 4.47 (≈ 2 µg/mL) | > 286 | 17.9 (≈ 8.03 µg/mL) |
| CC/C(=N/NC(N)=S)c1cn(S(=O)(=O)c2ccccc2)c2ccc(Br)cc12 | > 276 | > 276 | 69 (≈ 32.1 µg/mL) | > 276 | 276 (≈ 128 µg/mL) | > 276 | > 276 | 276 (≈ 128 µg/mL) | > 276 | > 276 |
| CC/C(=N/NC(N)=O)c1cn(S(=O)(=O)c2ccccc2)c2ccc(Br)cc12 | > 286 | > 286 | > 286 | > 286 | > 286 | > 286 | > 286 | > 286 | > 286 | > 286 |

Second part, the molecule after the results:

| MIC (Escherichia coli [1]) [µM] | MIC (Enterococcus faecalis) [µM] | MIC (Bacillus subtilis) [µM] | MIC (Pseudomonas aeruginosa [2]) [µM] | MIC (Pseudomonas aeruginosa [3]) [µM] | MIC (Staphylococcus aureus [4]) [µM] | MIC (Streptococcus pneumoniae) [µM] | MIC (Staphylococcus aureus [5]) [µM] | MIC (Streptococcus pyogenes) [µM] | MIC (Escherichia coli [6]) [µM] | Structure (SMILES) |
| --- | --- | --- | --- | --- | --- | --- | --- | --- | --- | --- |
| 20.9 (≈ 8.01 µg/mL) | 20.9 (≈ 8.01 µg/mL) | 10.4 (≈ 4 µg/mL) | > 334 | 334 (≈ 128 µg/mL) | 10.4 (≈ 4 µg/mL) | 83.5 (≈ 32 µg/mL) | 5.22 (≈ 2 µg/mL) | 5.22 (≈ 2 µg/mL) | 20.9 (≈ 8.01 µg/mL) | CC/C(=N/NC(=N)N)c1cn(S(=O)(=O)c2ccc(C)cc2)c2ccccc12 |
| > 286 | > 286 | 8.93 (≈ 4.01 µg/mL) | > 286 | > 286 | > 286 | > 286 | 286 (≈ 128 µg/mL) | > 286 | > 286 | C/C(=N/NC(N)=O)c1cn(S(=O)(=O)c2ccc(C)cc2)c2ccc(Br)cc12 |
| > 343 | > 343 | > 343 | > 343 | 343 (≈ 128 µg/mL) | > 343 | > 343 | 343 (≈ 128 µg/mL) | > 343 | > 343 | Cc1ccc(S(=O)(=O)n2cc(/C=N\NC(N)=S)c3ccccc32)cc1 |
| > 333 | > 333 | 333 (≈ 128 µg/mL) | > 333 | > 333 | 83.3 (≈ 32 µg/mL) | > 333 | 333 (≈ 128 µg/mL) | > 333 | > 333 | CC/C(=N/NC(N)=O)c1cn(S(=O)(=O)c2ccc(C)cc2)c2ccccc12 |
| 332 (≈ 128 µg/mL) | 332 (≈ 128 µg/mL) | 166 (≈ 64.1 µg/mL) | > 332 | 332 (≈ 128 µg/mL) | 332 (≈ 128 µg/mL) | > 332 | 332 (≈ 128 µg/mL) | > 332 | 332 (≈ 128 µg/mL) | C/C(=N/NC(N)=S)c1cn(S(=O)(=O)c2ccc(C)cc2)c2ccccc12 |
| > 346 | > 346 | 346 (≈ 128 µg/mL) | > 346 | > 346 | > 346 | > 346 | 346 (≈ 128 µg/mL) | > 346 | > 346 | C/C(=N/NC(N)=O)c1cn(S(=O)(=O)c2ccc(C)cc2)c2ccccc12 |
| 344 (≈ 128 µg/mL) | > 344 | 172 (≈ 64.1 µg/mL) | > 344 | 344 (≈ 128 µg/mL) | 344 (≈ 128 µg/mL) | > 344 | 344 (≈ 128 µg/mL) | > 344 | 344 (≈ 128 µg/mL) | C/C(=N/NC(N)=S)c1cn(S(=O)(=O)c2ccccc2)c2ccccc12 |
| 268 (≈ 128 µg/mL) | > 268 | > 268 | > 268 | > 268 | 268 (≈ 128 µg/mL) | > 268 | 134 (≈ 64.2 µg/mL) | > 268 | 268 (≈ 128 µg/mL) | CC/C(=N/NC(N)=S)c1cn(S(=O)(=O)c2ccc(C)cc2)c2ccc(Br)cc12 |
| > 320 | > 320 | > 320 | > 320 | > 320 | 320 (≈ 128 µg/mL) | > 320 | 320 (≈ 128 µg/mL) | > 320 | > 320 | CC/C(=N/NC(N)=S)c1cn(S(=O)(=O)c2ccc(C)cc2)c2ccccc12 |
| > 284 | > 284 | 284 (≈ 128 µg/mL) | > 284 | > 284 | > 284 | > 284 | 284 (≈ 128 µg/mL) | > 284 | > 284 | C/C(=N/NC(N)=S)c1cn(S(=O)(=O)c2ccccc2)c2ccc(Br)cc12 |
| 360 (≈ 128 µg/mL) | > 360 | 44.9 (≈ 16 µg/mL) | > 360 | 360 (≈ 128 µg/mL) | 180 (≈ 64.1 µg/mL) | > 360 | 44.9 (≈ 16 µg/mL) | > 360 | 360 (≈ 128 µg/mL) | Cc1ccc(S(=O)(=O)n2cc(/C=N\NC(N)=O)c3ccccc32)cc1 |
| > 276 | > 276 | > 276 | > 276 | > 276 | 276 (≈ 128 µg/mL) | > 276 | 276 (≈ 128 µg/mL) | > 276 | > 276 | C/C(=N/NC(N)=S)c1cn(S(=O)(=O)c2ccc(C)cc2)c2ccc(Br)cc12 |
